Sampled rows, rich in hits. Any-hit rate of the full collection: about 3.7%.
GPR7 antagonist: GPR7 receptor antagonists, primary screen, cell-based, fluorescence, single concentration | Neuropeptides B/W receptor type 1 (Homo sapiens), P48145 | GPR7-expressing cells, fluorescence antagonist assay | inhibition, % at 4.4 µM | hit rate 1.1% among 290,000; in the data active = inhibition above about 16%, passing the limit was not always enough;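 also: cells stimulated with the agonist NPW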
Target sequence (P48145 whole entry, looked up): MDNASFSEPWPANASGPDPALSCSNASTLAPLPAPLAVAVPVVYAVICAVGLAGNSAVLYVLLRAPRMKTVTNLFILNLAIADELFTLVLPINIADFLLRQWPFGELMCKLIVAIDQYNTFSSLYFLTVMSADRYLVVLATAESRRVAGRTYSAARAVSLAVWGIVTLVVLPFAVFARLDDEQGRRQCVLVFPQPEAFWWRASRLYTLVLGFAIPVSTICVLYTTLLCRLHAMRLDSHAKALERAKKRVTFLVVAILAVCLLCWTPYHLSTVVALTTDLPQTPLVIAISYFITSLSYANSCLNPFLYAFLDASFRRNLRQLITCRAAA
CHO parental Ca: ATP-evoked calcium signal inhibitors, parental CHO, primary screen, counter-screen for OX1R antagonist project, cell-based, fluorescence, Fluo-8 calcium dye; parental CHO-K1, ATP-induced calcium, Fluo-8 fluorescence; inhibition, % at 5.6 µM; hit rate 0.63% among 330,000;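 active = inhibition above that plate's mean sample inhibition plus 3 SD, cut at about 26% in these data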
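material = parental CHO cells | also added = ATP as calcium-mobilizing challenge | dosing = single point at 5.6 µM | detection = intracellular calcium via Fluo-8 no-wash fluorescent dye | read-out = % inhibition | benchmarks = low control ATP plus DMSO, high control DMSO only | repeats = one well per compound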
OX1R antag-1: OX1R (HCRTR1) antagonists, primary screen, fluorescence, CHO/OX1R cells, Fluo-8 calcium, orexin A. Orexin/Hypocretin receptor type 1 (Homo sapiens), O43613. Fluo-8 calcium fluorescence. inhibition, % at 5 µM. hit rate 0.43% among 330,000;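 active = inhibition above its plate's threshold, mean inhibition of all tested compounds on the plate plus 3 SD, cut at about 37% in these data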
EP2 mod: EP2 receptor modulators, cAMP readout, primary screen, cell-based, HTRF cAMP, PGE2 stimulation; Prostaglandin E2 receptor EP2 subtype (Homo sapiens), P43116; EP2-expressing cells, cAMP HTRF FRET, PGE2 co-stimulation; induction, % at 25 µM; hit rate 0.83% among 260,000; AID 940, 2007;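 active = compounds whose cAMP rise, as percent of the full-agonist control response, exceeds 60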;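 also: rat C6 glioma line stably carrying human EP2 under a CMV promoter; the protocol text gives 20 µM as final concentration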
PGE2 EP2 inh: human EP2 receptor antagonists, primary screen, TR-FRET cAMP, C6 glioma cells; Prostaglandin E2 receptor EP2 subtype (Homo sapiens), P43116; C6 glioma cells expressing human EP2; cells stimulated with saturating PGE2; inhibition, % at 25 µM; hit rate 0.52% among 260,000; AID 1422, 2008;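 active = percent inhibition above 40 after rounding to a whole number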;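 also: rat C6 glioma host cells with rolipram phosphodiesterase inhibitor present; the protocol text gives 20 µM as final concentration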
OX1R antag-2: antagonists of human orexin 1 receptor (OX1R); Orexin/Hypocretin receptor type 1 (Homo sapiens), O43613; OX1R-expressing cells, FRET antagonist read-out; inhibition, % at 6.6 µM; hit rate 1.8% among 330,000; in the data active = inhibition mostly above about 38%, no sharp cut-off; inactive = mostly below about 40%
Of the large screens only hits and unclear results are named; the others gave an inactive call; ! = repeats disagree.

CC(=O)N1c2ccc(S(=O)(=O)N3CCC(C(=O)Nc4cccc(C(F)(F)F)c4)CC3)cc2CC1C (stereo unspecified)	CHO parental Ca 55 (no result: EP2 mod, PGE2 EP2 inh)
O=S(=O)(Nc1ccc(F)c(F)c1)c1cccs1	none (no result: GPR7 antagonist, CHO parental Ca, OX1R antag-1, OX1R antag-2)
CC(C)Sc1nnc(SCC(=O)NCCCN2CCCC2=O)s1	none (no result: GPR7 antagonist, EP2 mod, PGE2 EP2 inh)
Cc1cc(Br)ccc1OCC(=O)N(Cc1nc(-c2ccccc2)no1)C(C)C	OX1R antag-2 56.4
CCc1ccccc1NC(=O)c1cc2sccc2n1C	none
Cc1cccc(-c2noc(CN(C(=O)c3ccc4c(c3)OCO4)C(C)C)n2)c1	OX1R antag-2 69
CC(C)(C)c1ccc(OCC(O)CN(CCO)CC(O)Cn2ccc3ccccc32)cc1 (stereo unspecified)	none
OC(CNCCc1ccccc1)COc1ccc(OCC(O)CNCCc2ccccc2)cc1 (stereo unspecified)	GPR7 antagonist 32
CCCn1cnc2c(=S)nc(N)[nH]c21	GPR7 antagonist 18
Cc1ccc(S(=O)(=O)Nc2ccc3c(c2)n(C)c(=O)n3C)c(C)c1	none
O=C(COC(=O)c1ccc([N+](=O)[O-])o1)NC1CCCCC1	OX1R antag-2 24.4 (no result: GPR7 antagonist, EP2 mod, PGE2 EP2 inh)
CC(C)c1cccc(O)c(=O)c1	none
O=[N+]([O-])c1c(NCCCO)cc(N2CCCCCC2)c2nonc12	OX1R antag-2 37 (no result: EP2 mod, PGE2 EP2 inh)
COc1ccc(OC)c(NC(=O)c2cnc(Nc3ccccc3OC)c3ccccc23)c1	OX1R antag-2 68
CCc1cc2cc3c(cc2nc1SCC(=O)Nc1cc(C)on1)OCO3	EP2 mod 72.7!
COCc1cc(C)nc2sc(C(=O)Nc3ccc(OC)cc3)c(N)c12	none (no result: EP2 mod, PGE2 EP2 inh)
CSCCC(NC(=O)c1ccccc1)C(=O)N1CCN(C(=O)c2ccccc2)CC1 (stereo unspecified)	none (no result: GPR7 antagonist, EP2 mod, PGE2 EP2 inh)
O=C(O)c1ccccc1-c1ccccc1C(=O)Nc1cccc(O)c1	none
COc1ccc(CNC(=O)C(OC(=O)c2cccs2)C(C)C)cc1 (stereo unspecified)	none
Clc1ccc(-c2c[n+](Cc3ccc(Br)cc3)c3n2CCCCC3)cc1	none
N#Cc1ccc(OS(=O)(=O)c2ccc(-c3ccon3)s2)cc1	CHO parental Ca 34 (no result: EP2 mod, PGE2 EP2 inh)
COC(=O)CCC(=O)OC1(C)C(=O)C=C2C=C(C3CC3)N(CC3CC3)C=C2C1=O (stereo unspecified)	none (no result: GPR7 antagonist)
CC(C)Oc1ccc(Br)cc1C(=O)N/N=C/c1c[nH]c2ccccc12	OX1R antag-2 40 (no result: EP2 mod, PGE2 EP2 inh)
Cc1nn(C(C)(C)C)c(OC(=O)c2ccc(Br)o2)c1Sc1ccccc1	OX1R antag-2 37.6
CCOC(=O)c1c(N)sc(N)c1C(=O)OCC	none
O=S1(=O)c2ccccc2N=NN1Cc1ccc(Cl)cc1	PGE2 EP2 inh 42.6
O=C(CCCN1C(=O)/C(=C/c2cccs2)SC1=S)Nc1ccccc1O	OX1R antag-2 61 (no result: EP2 mod, PGE2 EP2 inh)
N#C/C(=C/c1ccc(-c2ccc(S(N)(=O)=O)cc2)o1)c1nc2ccccc2s1	CHO parental Ca 64, OX1R antag-1 80
O=C(C1CCCN(Cc2ccccc2[N+](=O)[O-])C1)N1CCCC1 (stereo unspecified)	none (no result: CHO parental Ca, OX1R antag-1, EP2 mod, PGE2 EP2 inh, OX1R antag-2)
Oc1cccc(C(=S)N2CCCCC2)c1	none
CSc1nc(N)nc(-c2cccs2)c1C#N	OX1R antag-2 100.6
CCc1ccc(N(CC(=O)Nc2ccc(OC)cc2OC)S(C)(=O)=O)cc1	none
Cc1ccc2nc(N(CCCN(C)C)C(=O)CCc3ccccc3)sc2c1	none
O=C(COc1ccc(F)cc1)N(Cc1cccs1)C1CCS(=O)(=O)C1 (stereo unspecified)	none (no result: EP2 mod, PGE2 EP2 inh)
CCOc1ccc(-c2nc(CSCC(=O)N3CCN(c4cccc(OC)c4)CC3)c(C)o2)cc1	CHO parental Ca 75.4, OX1R antag-1 44.4, OX1R antag-2 53.6
